Experimental data taken from ChEMBL document CHEMBL4196009, “Novel vitexin-inspired scaffold against leukemia” (Eur J Med Chem, 2018).
Activity calls are given as the source filed them. The rule behind the calls is not given here.

Key:
[1] = molecular target: T1, Retinoblastoma-associated protein (Homo sapiens) (UniProt P06400); test: Inhibition of Rb phosphorylation in human KOPN8 cells assessed as ratio of phosphorylated Rb to total Rb levels at 30 uM after 3 hrs by Western blot analysis relative to control; assay type: cell-based
T1 sequence (whole entry): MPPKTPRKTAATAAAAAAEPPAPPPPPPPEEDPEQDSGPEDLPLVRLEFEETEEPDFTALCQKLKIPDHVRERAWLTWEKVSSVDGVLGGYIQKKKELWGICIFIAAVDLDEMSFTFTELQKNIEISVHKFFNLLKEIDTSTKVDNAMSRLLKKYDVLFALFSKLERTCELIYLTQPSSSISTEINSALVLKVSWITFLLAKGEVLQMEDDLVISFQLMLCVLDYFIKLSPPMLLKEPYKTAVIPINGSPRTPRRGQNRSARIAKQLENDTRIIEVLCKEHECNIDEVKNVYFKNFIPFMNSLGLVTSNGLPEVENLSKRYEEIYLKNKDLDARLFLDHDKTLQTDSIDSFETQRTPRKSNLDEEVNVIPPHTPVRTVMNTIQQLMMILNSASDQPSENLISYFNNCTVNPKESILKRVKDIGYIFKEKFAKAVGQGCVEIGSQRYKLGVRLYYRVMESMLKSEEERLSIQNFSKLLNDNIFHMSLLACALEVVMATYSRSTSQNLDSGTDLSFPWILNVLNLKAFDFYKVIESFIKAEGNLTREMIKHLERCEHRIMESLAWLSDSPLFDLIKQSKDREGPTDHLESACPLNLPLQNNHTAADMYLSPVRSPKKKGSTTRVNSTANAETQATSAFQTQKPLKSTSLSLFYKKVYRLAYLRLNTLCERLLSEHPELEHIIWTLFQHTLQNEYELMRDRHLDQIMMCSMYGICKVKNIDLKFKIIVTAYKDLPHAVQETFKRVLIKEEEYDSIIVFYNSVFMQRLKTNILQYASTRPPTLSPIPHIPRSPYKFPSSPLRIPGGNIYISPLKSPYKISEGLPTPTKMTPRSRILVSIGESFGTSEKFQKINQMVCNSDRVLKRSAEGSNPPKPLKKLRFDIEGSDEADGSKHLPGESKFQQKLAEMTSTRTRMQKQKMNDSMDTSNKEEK
Summary of the method: (§1)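 KOPN-8 pre-B ALL cells were treated for 3 h and 24 h, with or without N-acetyl cysteine added to a parallel set of cells as an antioxidant/ROS quencher. Lysates were analysed by Western blot for phosphorylated Rb and total Rb. The same blots also probed PARP cleavage, Mcl-1, Ser-2-phosphorylated RNAPII CTD and cMyc.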

Homo sapiens [2] = species on record: Homo sapiens; test: Inhibition of RNA polymerase 2 C-terminal domain phosphorylation at Ser2 residue in human KOPN8 cells after 24 hrs by Western blot analysis; assay type: cell-based
Summary of the method: (§2)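 KOPN-8 cells were exposed to compound for 3 h and 24 h, with or without N-acetylcysteine added to a parallel set as antioxidant. Lysates were analysed by Western blot for cleaved PARP, Mcl-1, Ser-2-phosphorylated RNAPII CTD, cMyc, total Rb and pRb. Signals were compared against controls for dose-dependent change.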

[3] = molecular target: T1, Retinoblastoma-associated protein (Homo sapiens); test: Inhibition of Rb phosphorylation in human KOPN8 cells assessed as ratio of phosphorylated Rb to total Rb levels at 100 uM pre-treated with NAC for 1 hr and measured after 3 hrs by Western blot analysis relative to control; assay type: cell-based; summary of the method: as §1
[4] = molecular target: T1, Retinoblastoma-associated protein (Homo sapiens); test: Inhibition of Rb phosphorylation in human KOPN8 cells assessed as ratio of phosphorylated Rb to total Rb levels at 10 uM pre-treated with NAC for 1 hr and measured after 3 hrs by Western blot analysis relative to control; assay type: cell-based; summary of the method: as §1
KOPN-8 [5] = test: Induction of apoptosis in human KOPN8 cells assessed as necrotic cells at 10 uM after 24 hrs by Annexin V-FITC/propidium iodide staining-based flow cytometry (reference value: 0.2%); assay type: functional
Summary of the method: (§3)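 KOPN-8 cells were treated for 24 h, with a DMSO vehicle control and a staurosporine positive control. Cells were stained with FITC-Annexin V and propidium iodide and analysed by flow cytometry. Quadrant gating separated viable, early apoptotic, late apoptotic (Q2) and necrotic populations.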

THLE-2 = test: Antiproliferative activity against human THLE2 cells after 72 hrs by CelTiter-Glo assay; assay type: cell-based; conditions: THLE-2, 72 h
KOPN-8 [6] = test: Induction of apoptosis in human KOPN8 cells assessed as effect on Mcl-1 level at 10 uM pre-treated with NAC for 1 hr and measured after 3 hrs by Western blot analysis relative to control; assay type: functional
Homo sapiens [7] = species on record: Homo sapiens; test: Inhibition of RNA polymerase 2 C-terminal domain phosphorylation at Ser2 residue in human KOPN8 cells at 10 uM after 3 hrs by Western blot analysis relative to control; assay type: cell-based; summary of the method: as §2
KOPN-8 [8] = test: Induction of apoptosis in human KOPN8 cells assessed as upregulation of cleaved PARP level after 3 to 24 hrs by Western blot analysis; assay type: functional, cell-based; summary of the method: as §2
MCF7 = test: Induction of oxidative stress in human MCF7 cells transfected with mRuby-Mito-7 with fugene assessed as increase in intracellular total ROS levels at 50 uM treated 30 mins post NAC addition measured after 1 hr by fluorimetric analysis; assay type: functional, cell-based
Summary of the method: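 MCF-7 cells carried an mRuby-Cox8A mitochondrial label. They were exposed to 50 of compound, alone or together with 50 of N-acetylcysteine, for 1 h. Cells were then stained with CellROX green (ex/em 485/520 nm) plus Hoechst 33342 nuclear stain. Total and mitochondrial ROS fluorescence was imaged in live cells and quantified relative to control.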

SUP-B15 = test: Induction of apoptosis in human SUP-B15 cells assessed as necrotic cells at 10 uM after 24 hrs by Annexin V-FITC/propidium iodide staining-based flow cytometry (reference value: 9.2%); assay type: functional
KOPN-8 [9] = test: Induction of apoptosis in human KOPN8 cells assessed as upregulation of cleaved PARP level at 0.5 uM after 3 hrs by Western blot analysis; assay type: functional, cell-based; summary of the method: as §2
KOPN-8 [10] = test: Cell cycle arrest in human KOPN8 cells assessed as accumulation at S phase at 5 uM after 24 hrs by propidium iodide staining-based flow cytometry (reference value: 66.56%); assay type: functional
Summary of the method: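 KOPN-8 cells treated 24 h alongside a DMSO vehicle and a staurosporine (2.0 µM) positive control. Apoptosis was scored by FITC Annexin V / propidium iodide flow cytometry with quadrant gating (early, late apoptotic). DNA content was measured by PI staining to give the percentage of cells in G0/G1, S and G2/M. Groups were compared by t-test; error bars are SD.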

[11] = molecular target: T1, Retinoblastoma-associated protein (Homo sapiens); test: Inhibition of Rb phosphorylation in human KOPN8 cells assessed as ratio of phosphorylated Rb to total Rb levels at 0.5 uM after 24 hrs by Western blot analysis relative to control; assay type: cell-based; summary of the method: as §2
KOPN-8 [12] = test: Induction of apoptosis in human KOPN8 cells assessed as late apoptotic cells at 5 uM after 24 hrs by Annexin V-FITC/propidium iodide staining-based flow cytometry (reference value: 9.5%); assay type: functional; summary of the method: as §3
Homo sapiens [13] = species on record: Homo sapiens; test: Inhibition of RNA polymerase 2 C-terminal domain phosphorylation at Ser2 residue in human KOPN8 cells at 0.5 uM after 24 hrs by Western blot analysis; assay type: cell-based; summary of the method: as §2
MDA-MB-231 = test: Cell cycle arrest in human MDA-MB-231 cells assessed as accumulation at S phase at 5 uM after 24 hrs by propidium iodide staining-based flow cytometry (reference value: 20.15%); assay type: functional

Row | SMILES | fold change (FC) [1] | inhibition (Homo sapiens [2]) | fold change (FC) [3] | fold change (FC) [4] | Activity (KOPN-8 [5]) [%] | EC50 (THLE-2) [µM] | fold change (FC) (KOPN-8 [6]) | fold change (FC) (Homo sapiens [7]) | Activity (KOPN-8 [8]) | Activity (MCF7) | Activity (SUP-B15) [%] | Activity (KOPN-8 [9]) | Activity (KOPN-8 [10]) [%] | fold change (FC) [11] | Activity (KOPN-8 [12]) [%] | fold change (FC) (Homo sapiens [13]) | Activity (MDA-MB-231) [%]
1 | COc1ccc(-c2c(I)c(=O)c3c(OC)cc(OC)cc3n2S(=O)(=O)c2ccc(OC)cc2)cc1 | 1 | Dose-dependent effect | 1.1 | 1 | 0.3 | 57 | 0.8 | 0.7 | Dose-dependent effect | inactive | 15.7 | – | – | – | – | – | –
2 | CN(C)C(=O)c1cc2cnc(Nc3ccc(N4CCNCC4)cn3)nc2n1C1CCCC1 [RIBOCICLIB] | – | – | – | – | – | – | – | – | – | – | – | Active | 25.55 | 0.9 | 67.4 | 2.3 | 4.64
